Assay results: ChEMBL document CHEMBL4699441, “Identification and Preclinical Evaluation of the Bicyclic Pyrimidine γ-Secretase Modulator BMS-932481” (ACS Med Chem Lett, 2019)
Calls of active or inactive are those of the source. The rule behind the calls is not given here.

Key:
Cytochrome P450 2C8 = biological target: T1, Cytochrome P450 2C8 (Homo sapiens, UniProt P10632); experiment: Inhibition of CYP2C8 in human liver microsomes; format: ADME
T1 sequence (P10632 whole entry): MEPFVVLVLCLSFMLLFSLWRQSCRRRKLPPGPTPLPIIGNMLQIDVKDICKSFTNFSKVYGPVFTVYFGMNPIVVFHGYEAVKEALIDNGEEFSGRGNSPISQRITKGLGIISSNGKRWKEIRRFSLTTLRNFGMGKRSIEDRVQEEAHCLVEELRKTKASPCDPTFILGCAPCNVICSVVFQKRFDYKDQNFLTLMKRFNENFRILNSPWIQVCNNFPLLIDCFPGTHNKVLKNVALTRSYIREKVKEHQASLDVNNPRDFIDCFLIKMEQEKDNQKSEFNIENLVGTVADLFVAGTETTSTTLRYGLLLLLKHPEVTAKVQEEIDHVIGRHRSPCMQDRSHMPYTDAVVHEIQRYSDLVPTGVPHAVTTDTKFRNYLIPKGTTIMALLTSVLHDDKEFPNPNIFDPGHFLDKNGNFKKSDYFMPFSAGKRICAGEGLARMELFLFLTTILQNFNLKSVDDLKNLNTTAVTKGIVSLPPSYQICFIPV

[1] = Cmax in Beagle dog at 300 mg/kg, po measured up to 24 hrs by LC-MS/MS analysis; format: ADME, organism-based, Canis lupus familiaris; design: route oral, dose 300 mg/kg, time >=24; conditions: in vivo
How it was run: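 Dogs given an acute single oral dose of 300 mg/kg; plasma Cmax and AUC measured alongside bilirubin and other clinical pathology assessments.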

[2] = Plasma exposure (AUC) in rat at 10 mg/kg measured after 24 hrs
H4 [3] = experiment: Inhibition of amyloid beta (1 to 42) secretion in human H4 cells overexpressing APP incubated for 24 hrs by MALDI-TOF mass spectrometric analysis; format: functional, cell-based
[4] = Half life in Beagle dog at 1 mg/kg, iv measured up to 24 hrs by LC-MS/MS analysis; format: ADME, organism-based, Canis lupus familiaris; conditions: in vivo
How it was run: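 Male Beagle dogs and male cynomolgus monkeys, 1 mg/kg by 5 min iv infusion in 9:1 PEG:EtOH, n=3.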

[5] = Toxicity in Beagle dog assessed as NOAEL administered for 1 month; design: species or system Canis lupus familiaris; conditions: in vivo, 730 h, time 1 months
[6] = Toxicity in rat assessed as reduction in food consumption at 100 mg/kg, po administered for 2 week; format: organism-based; conditions: in vivo, 336 h, time 2 weeks
[7] = Induction of CYP3A4 mRNA expression in human hepatocytes at 1 uM relative to control; format: ADME, cell-based, Hepatocyte
[8] = Volume of steady state distribution in Sprague-Dawley rat at 2 mg/kg, iv measured up to 24 hrs by LC-MS/MS analysis; format: ADME, organism-based; conditions: in vivo
How it was run: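 Sprague–Dawley rats; 2 mg/kg given as 5 min iv infusion in 9:1 PEG:EtOH; n = 5; volume of distribution at steady state.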

[9] = Efflux ratio of permeability in human Caco2 cells; format: ADME, cell-based; conditions: caco-2
[10] = Dissociation constant, pKa of compound; format: physicochemical
[11] = Half life in Sprague-Dawley rat at 2 mg/kg, iv measured up to 24 hrs by LC-MS/MS analysis; format: ADME, organism-based; conditions: in vivo
How it was run: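 Sprague-Dawley rats, 2 mg/kg by 5 min iv infusion in 9:1 PEG:EtOH, n=5.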

Cytochrome P450 2C9 = Cytochrome P450 2C9 (Homo sapiens, UniProt P11712); experiment: Inhibition of CYP2C9 in human liver microsomes; format: ADME
[12] = Fraction unbound in Sprague-Dawley rat plasma measured after 24 hrs by LC-MS/MS analysis; format: ADME, cell-free
H4 [13] = experiment: Inhibition of amyloid beta (1 to 40) secretion in human H4 cells overexpressing APP incubated for 24 hrs by MALDI-TOF mass spectrometric analysis; format: functional, cell-based
[14] = Reduction in amyloid beta (1 to 42) secretion in brain in triple transgenic LaFerla mouse at 30 mg/kg, po measured after 3 hrs relative to control; format: functional
How it was run: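 Triple transgenic LaFerla mice (APP Swedish, MAPT P301L, PSEN1 M146V) given 30 mg/kg po; brain Aβ1-42 measured 3 h postdose; n = 3.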

[15] = Fraction unbound in human plasma measured after 24 hrs by LC-MS/MS analysis; format: ADME, cell-free
Brain = experiment: Antialzheimer activity in rat brain assessed as reduction in amyloid beta (1 to 42) AUC at 3 mg/kg measured after 24 hrs relative to control; format: functional; design: scale not given: the % may be the effect or the level left
How it was run: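 Rats dosed orally; brain Aβ1-42 followed over 24 h, and the reduction in brain Aβ1-42 AUC integrated over 0–24 h was fitted to an indirect response PK/PD model.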

[16] = biological target: T2, Solute carrier organic anion transporter family member 1B1 (Homo sapiens, UniProt Q9Y6L6); experiment: Inhibition of OATP1B1 (unknown origin); format: ADME
T2 sequence (Q9Y6L6 whole entry): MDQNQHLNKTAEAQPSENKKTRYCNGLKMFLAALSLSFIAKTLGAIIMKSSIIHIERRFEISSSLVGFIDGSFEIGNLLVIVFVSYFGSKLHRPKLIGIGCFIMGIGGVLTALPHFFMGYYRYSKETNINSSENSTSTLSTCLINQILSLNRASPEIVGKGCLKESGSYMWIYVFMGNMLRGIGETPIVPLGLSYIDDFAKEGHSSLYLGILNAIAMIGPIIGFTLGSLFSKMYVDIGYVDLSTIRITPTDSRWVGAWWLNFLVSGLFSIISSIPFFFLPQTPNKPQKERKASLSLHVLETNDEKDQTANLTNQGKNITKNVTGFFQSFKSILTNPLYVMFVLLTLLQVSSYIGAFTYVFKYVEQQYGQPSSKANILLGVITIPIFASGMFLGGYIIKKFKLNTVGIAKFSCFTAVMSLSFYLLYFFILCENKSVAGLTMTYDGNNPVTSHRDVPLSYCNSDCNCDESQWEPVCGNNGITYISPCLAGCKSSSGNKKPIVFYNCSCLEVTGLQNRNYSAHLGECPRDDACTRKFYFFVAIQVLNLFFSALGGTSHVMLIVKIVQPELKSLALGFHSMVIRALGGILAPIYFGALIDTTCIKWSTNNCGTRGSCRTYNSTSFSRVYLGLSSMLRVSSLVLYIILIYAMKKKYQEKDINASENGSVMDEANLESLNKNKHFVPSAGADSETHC

Cytochrome P450 3A4 = Cytochrome P450 3A4 (Homo sapiens, UniProt P08684); experiment: Time dependent inhibition of CYP3A4 in human liver microsomes assessed as inhibition constant; format: ADME
[17] = Toxicity in Beagle dog assessed as changes in bilirubin level at 300 mg/kg, po; format: organism-based, Canis lupus familiaris; conditions: in vivo
How it was run: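 Dogs given a single acute oral dose of 300 mg/kg; bilirubin and other clinical pathology assessed; Cmax and AUC measured.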

[18] = Volume of steady state distribution in cynomolgus monkey at 1 mg/kg, iv measured up to 24 hrs by LC-MS/MS analysis; format: ADME, organism-based, Macaca fascicularis; conditions: in vivo
How it was run: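 Male Beagle dog or male cynomolgus monkey; 1 mg/kg as 5 min iv infusion in 9:1 PEG:EtOH; n = 3; volume of distribution at steady state.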

[19] = Oral bioavailability in cynomolgus monkey at 1 mg/kg dosed as nano suspension measured up to 24 hrs by LC-MS/MS analysis; format: ADME, organism-based, Macaca fascicularis; conditions: in vivo
How it was run: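 Oral dosing as a nanosuspension in Sprague–Dawley rat, male Beagle dog and male cynomolgus monkey; dogs pretreated with pentagastrin.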

Sequence of Cytochrome P450 2C9 (P11712 whole entry): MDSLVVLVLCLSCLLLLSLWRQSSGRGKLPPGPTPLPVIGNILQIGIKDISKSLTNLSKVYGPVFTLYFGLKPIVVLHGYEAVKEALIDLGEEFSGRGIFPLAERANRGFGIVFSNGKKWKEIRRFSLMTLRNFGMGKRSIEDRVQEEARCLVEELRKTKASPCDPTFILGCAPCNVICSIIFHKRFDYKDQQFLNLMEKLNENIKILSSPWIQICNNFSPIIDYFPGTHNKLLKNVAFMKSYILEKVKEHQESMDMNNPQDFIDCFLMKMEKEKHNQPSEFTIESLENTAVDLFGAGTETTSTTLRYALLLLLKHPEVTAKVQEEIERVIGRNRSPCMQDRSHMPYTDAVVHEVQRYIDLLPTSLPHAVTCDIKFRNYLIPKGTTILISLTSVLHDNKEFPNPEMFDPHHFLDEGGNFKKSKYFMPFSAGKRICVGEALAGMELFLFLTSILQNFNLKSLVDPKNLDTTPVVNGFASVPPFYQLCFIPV
Sequence of Cytochrome P450 3A4 (P08684 whole entry): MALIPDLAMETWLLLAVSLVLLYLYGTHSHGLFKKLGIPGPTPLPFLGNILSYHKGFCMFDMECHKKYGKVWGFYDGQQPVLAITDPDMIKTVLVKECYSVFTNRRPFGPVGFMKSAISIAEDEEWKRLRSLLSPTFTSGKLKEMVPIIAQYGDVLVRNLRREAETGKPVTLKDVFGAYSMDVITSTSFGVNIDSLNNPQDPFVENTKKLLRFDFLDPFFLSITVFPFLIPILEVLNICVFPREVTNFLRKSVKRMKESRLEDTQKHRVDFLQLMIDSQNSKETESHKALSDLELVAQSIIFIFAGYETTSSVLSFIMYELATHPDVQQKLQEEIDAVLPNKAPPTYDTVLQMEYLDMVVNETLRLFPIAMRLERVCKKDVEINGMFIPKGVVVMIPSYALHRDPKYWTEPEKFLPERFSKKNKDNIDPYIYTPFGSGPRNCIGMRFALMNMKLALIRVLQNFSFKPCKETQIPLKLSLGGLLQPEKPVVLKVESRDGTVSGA

In the case of `CNc1nc(Nc2ccc(-n3cnc(C)n3)c(OC)c2)nc2c1CC[C@H]2c1ccc(F)cc1`, the IC50 (Cytochrome P450 2C8) is reported as 4.5 µM, the Cmax [1] is reported as 14 µM and the AUC at 24 h [2] is reported as 32 µM·h. For the same molecule, the inhibition (H4 [3]) was “Active”, the t1/2 [4] was 8.7 h and the NOAEL [5] was 150 mg/kg. The Activity [6] was “Non-Toxic”, the Activity [7] was 16% and the Vdss [8] was 2.3 L/kg. For the same molecule, the Ratio [9] was 0.8, the pKa [10] was 2 and the t1/2 [11] was 2.7 h. The IC50 (Cytochrome P450 2C9) was 7.4 µM, the Fu [12] was 0.7% and the inhibition (H4 [13]) was “Active”. It also gave an inhibition in vivo at 30 mg/kg [14] of 81%, a Fu [15] of 0.6% and an Activity (Brain) of 45%. For the same molecule, the IC50 [16] was 66 nM, the Ki (Cytochrome P450 3A4) was 83 µM and the Activity [17] was “Non-Toxic”. For the same molecule, the Vdss [18] was 5.4 L/kg and the F [19] was 45%.
